This is an account of results in ChEMBL document CHEMBL1135761, “Discovery of further pyrrolidine trans-lactams as inhibitors of human neutrophil elastase (HNE) with potential as development candidates and the crystal structure of HNE complexed with an inhibitor (GW475151)” (J Med Chem, 2002).

Usually Tmax stands for the time from dosing to the highest level. A word on the inhibition: it is the percentage by which the read-out fell short of the control. Read a low inhibition as little suppression. One may read the IC50 as the point on the concentration scale where inhibition reaches its midpoint. Broadly, the AUC is the area under the concentration-time curve, a measure of exposure. Read a low AUC as less exposure. As usually defined, the bioavailability is the share of a dose that reaches the circulation, judged against a reference dose that is usually intravenous. Low readings indicate little systemic uptake, high ones much systemic uptake. In general, Vd refers to the apparent volume that relates the amount in the body to the concentration in plasma or blood. As a reminder, the Cmax is the maximum level reached in the sampled fluid or tissue. The term half-life denotes how long it takes for the measured level to halve. Read a low half-life as fast loss.

Structures are written as SMILES. Some results are limits rather than exact numbers.

System in one series: not listed separately
Briefly: Pharmacokinetic parameter Tmax was reported in dog after oral administration. It counts as ADME, organism-based, Canis lupus familiaris. The following applies: in vivo.
On to `CC(C)[C@@H]1C(=O)N(S(C)(=O)=O)[C@@H]2CCN(C(=O)/C=C/CN3CCCCC3)[C@H]21.Cl`, for which the Tmax was 42 min.

A further series has as its target T1, Neutrophil elastase (Homo sapiens) (UniProt P08246).
T1 sequence (whole entry): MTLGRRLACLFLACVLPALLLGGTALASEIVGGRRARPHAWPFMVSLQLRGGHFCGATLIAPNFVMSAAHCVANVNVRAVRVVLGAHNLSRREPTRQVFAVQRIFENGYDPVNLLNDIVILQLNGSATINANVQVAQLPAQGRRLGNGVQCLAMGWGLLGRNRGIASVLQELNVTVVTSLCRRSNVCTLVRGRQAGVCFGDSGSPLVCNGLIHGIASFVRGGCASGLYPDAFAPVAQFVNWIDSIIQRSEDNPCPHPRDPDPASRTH
To be noted: Canis lupus familiaris; Blood; 2 mg/kg.
Compound `CC(C)[C@@H]1C(=O)N(S(C)(=O)=O)[C@@H]2CCN(C(=O)/C=C/CN3CCCCC3)[C@H]21.Cl` had an inhibition of 100%.

The next series addresses T2, Cathepsin G (Homo sapiens, UniProt P08311).
T2 sequence (P08311 whole entry): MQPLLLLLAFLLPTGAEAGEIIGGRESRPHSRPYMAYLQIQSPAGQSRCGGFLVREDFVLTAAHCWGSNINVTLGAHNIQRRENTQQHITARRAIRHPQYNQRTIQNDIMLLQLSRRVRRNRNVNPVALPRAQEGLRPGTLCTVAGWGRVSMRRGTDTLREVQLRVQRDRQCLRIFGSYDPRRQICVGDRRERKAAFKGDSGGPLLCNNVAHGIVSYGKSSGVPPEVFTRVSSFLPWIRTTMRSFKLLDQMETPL
Briefly: The compound was evaluated for its inhibitory activity against cathepsin G using selectivity assay.
Settings: not given
As to `CC(C)[C@@H]1C(=O)N(S(C)(=O)=O)[C@@H]2CCN(C(=O)/C=C/CN3CCCCC3)[C@H]21.Cl`, the IC50 is above 100 µM.

The next series has as its system Rattus norvegicus. Briefly: pharmacokinetic parameter area under the curve (AUC) was reported in rat after intravenous administration. It counts as ADME, organism-based. The following applies: in vivo. In a few lines:
(§1)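 Rats were dosed with the hydrochloride salt at 2 mg/kg intravenously and orally. Plasma pharmacokinetic parameters were derived from each route, and F was taken from the oral versus intravenous exposure. Some rat data were normalized from a 2.4 to a 2 mg/kg dose.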
`CC(C)[C@@H]1C(=O)N(S(C)(=O)=O)[C@@H]2CCN(C(=O)/C=C/CN3CCCCC3)[C@H]21.Cl` returned an AUC of 424 ng·h/mL.

System in the next series: not listed separately
Briefly: Oral bioavailability in rat. The following applies: in vivo. It counts as ADME, organism-based. The method, boiled down: as §1
For `CC(C)[C@@H]1C(=O)N(S(C)(=O)=O)[C@@H]2CCN(C(=O)/C=C/CN3CCCCC3)[C@H]21.Cl`, the bioavailability turned out to be 60%.

The target of another series is T1, Neutrophil elastase (Homo sapiens). To be noted: Canis lupus familiaris; 2 mg/kg.
Compound `CC(C)[C@@H]1C(=O)N(S(C)(=O)=O)[C@@H]2CCN(C(=O)/C=C/CN3CCCCC3)[C@H]21.Cl` returned an inhibition of 97%.

A further series has as its system Rattus norvegicus. Briefly: pharmacokinetic parameter area under the curve (AUC) was reported in rat after oral administration. It counts as ADME, organism-based. To be noted: in vivo. The method, boiled down:
as §1
In the case of `CC(C)[C@@H]1C(=O)N(S(C)(=O)=O)[C@@H]2CCN(C(=O)/C=C/CN3CCCCC3)[C@H]21.Cl`, the AUC is 263 ng·h/mL.

System in another series: not listed separately
Briefly: pharmacokinetic parameter volume of distribution (Vd) was reported in dog after intravenous administration. It counts as ADME, organism-based, Canis lupus familiaris. To be noted: in vivo, read-out: Vd area.
For `CC(C)[C@@H]1C(=O)N(S(C)(=O)=O)[C@@H]2CCN(C(=O)/C=C/CN3CCCCC3)[C@H]21.Cl`, the Vd was 3.5 L/kg.

System in a further series: not listed separately
Briefly: Pharmacokinetic parameter Cmax was reported after in rat oral administration. It counts as ADME, organism-based. The following applies: in vivo. Details: route oral. The method, boiled down: as §1
Regarding `CC(C)[C@@H]1C(=O)N(S(C)(=O)=O)[C@@H]2CCN(C(=O)/C=C/CN3CCCCC3)[C@H]21.Cl`, the peak level (Cmax) was 232 ng/mL.

The test system of the next series is Canis familiaris. Briefly: pharmacokinetic parameter area under the curve (AUC) was reported in dog after intravenous administration. It counts as ADME, organism-based, Canis lupus familiaris. The following applies: in vivo.
Compound `CC(C)[C@@H]1C(=O)N(S(C)(=O)=O)[C@@H]2CCN(C(=O)/C=C/CN3CCCCC3)[C@H]21.Cl` returned an AUC of 405 ng·h/mL.

The target in the next series is T1, Neutrophil elastase (Homo sapiens).
Settings: not given
In turn, `CC(C)[C@@H]1C(=O)N(S(C)(=O)=O)[C@@H]2CCN(C(=O)/C=C/CN3CCCCC3)[C@H]21.Cl` had a k on of 6630 M⁻¹ s⁻¹.

For a further series, the target named is Serine protease 1 (Homo sapiens, UniProt P07477). The experiment in a line: The compound was evaluated for its inhibitory activity against trypsin using selectivity assay.
Serine protease 1, sequence (P07477 whole entry): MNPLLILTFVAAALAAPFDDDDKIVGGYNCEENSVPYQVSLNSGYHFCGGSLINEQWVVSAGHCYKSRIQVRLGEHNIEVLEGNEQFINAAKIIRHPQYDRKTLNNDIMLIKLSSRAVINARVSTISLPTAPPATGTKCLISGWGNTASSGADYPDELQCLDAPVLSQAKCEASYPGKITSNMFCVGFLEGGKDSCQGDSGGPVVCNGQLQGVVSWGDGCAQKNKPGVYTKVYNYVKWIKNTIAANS
Settings: not given
Regarding `CC(C)[C@@H]1C(=O)N(S(C)(=O)=O)[C@@H]2CCN(C(=O)/C=C/CN3CCCCC3)[C@H]21.Cl`, the IC50 was above 100 µM.

For another series, the system named is Canis familiaris. The experiment in a line: pharmacokinetic parameter area under the curve (AUC) was reported in dog after oral administration. It counts as ADME, organism-based, Canis lupus familiaris. To be noted: in vivo.
With `CC(C)[C@@H]1C(=O)N(S(C)(=O)=O)[C@@H]2CCN(C(=O)/C=C/CN3CCCCC3)[C@H]21.Cl`, the AUC was 430 ng·h/mL.

System in another series: not listed separately
The experiment in a line: Pharmacokinetic parameter Tmax was reported in rat after intravenous administration. It counts as ADME, organism-based. To be noted: in vivo. The method, boiled down:
as §1
Turning to `CC(C)[C@@H]1C(=O)N(S(C)(=O)=O)[C@@H]2CCN(C(=O)/C=C/CN3CCCCC3)[C@H]21.Cl`, the Tmax came out at 3 min.

System in the next series: not listed separately
The experiment in a line: Pharmacokinetic parameter Cmax was reported after in dog oral administration. It counts as ADME, organism-based, Canis lupus familiaris. Set-up: route oral. The following applies: in vivo.
`CC(C)[C@@H]1C(=O)N(S(C)(=O)=O)[C@@H]2CCN(C(=O)/C=C/CN3CCCCC3)[C@H]21.Cl` had a Cmax of 152 ng/mL.

System in the next series: not listed separately
Briefly: Pharmacokinetic parameter Tmax was reported in rat after oral administration. It counts as ADME, organism-based. The following applies: in vivo. In a few lines: as §1
Consider `CC(C)[C@@H]1C(=O)N(S(C)(=O)=O)[C@@H]2CCN(C(=O)/C=C/CN3CCCCC3)[C@H]21.Cl`, for which the Tmax came to 30 min.

System in a further series: not listed separately
The experiment in a line: half life was reported in rat after oral administration. It counts as ADME, organism-based. To be noted: in vivo. The method, boiled down: as §1
`CC(C)[C@@H]1C(=O)N(S(C)(=O)=O)[C@@H]2CCN(C(=O)/C=C/CN3CCCCC3)[C@H]21.Cl` had a half-life of 48 min.

System in the next series: not listed separately
The experiment in a line: Oral bioavailability in dog. To be noted: in vivo. It counts as ADME, organism-based, Canis lupus familiaris.
Consider `CC(C)[C@@H]1C(=O)N(S(C)(=O)=O)[C@@H]2CCN(C(=O)/C=C/CN3CCCCC3)[C@H]21.Cl`, for which the bioavailability is 100%.

System in the next series: not listed separately
Briefly: half life was reported in rat after intravenous administration. The following applies: in vivo. It counts as ADME, organism-based. In a few lines:
as §1
The compound `CC(C)[C@@H]1C(=O)N(S(C)(=O)=O)[C@@H]2CCN(C(=O)/C=C/CN3CCCCC3)[C@H]21.Cl` had a half-life of 66 min.

System in another series: not listed separately
Briefly: pharmacokinetic parameter volume of distribution (Vd) was reported in rat after intravenous administration. It counts as ADME, organism-based. The following applies: in vivo, read-out: Vd area. The method, boiled down:
as §1
With `CC(C)[C@@H]1C(=O)N(S(C)(=O)=O)[C@@H]2CCN(C(=O)/C=C/CN3CCCCC3)[C@H]21.Cl`, the Vd was found to be 7.5 L/kg.

System in a further series: not listed separately
The experiment in a line: half life was reported in dog after oral administration. It counts as ADME, organism-based, Canis lupus familiaris. The following applies: in vivo.
Consider `CC(C)[C@@H]1C(=O)N(S(C)(=O)=O)[C@@H]2CCN(C(=O)/C=C/CN3CCCCC3)[C@H]21.Cl`, for which the half-life was 96 min.

System in a further series: not listed separately
The experiment in a line: half life was reported in dog after intravenous administration. It counts as ADME, organism-based, Canis lupus familiaris. To be noted: in vivo.
Regarding `CC(C)[C@@H]1C(=O)N(S(C)(=O)=O)[C@@H]2CCN(C(=O)/C=C/CN3CCCCC3)[C@H]21.Cl`, the half-life was 90 min.
